Assay results as given in ChEMBL document CHEMBL1153795, “Aromatic cyclic peroxides and related keto-compounds from the Plakortis sp. component of a sponge consortium” (2009).
Values after ≈ are worked out from the molar mass of the structure shown. Active and inactive are the calls of the source. No cut-off for these calls is given here.

Legend:
Escherichia coli = assay: Antibacterial activity against Escherichia coli after 24 hrs by broth macridilution method; type: functional, organism-based
Summary of the method: (§1)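 Broth macrodilution in LB medium (10 g/L Bactotryptone, 5 g/L Bactoyeast, 10 g/L NaCl, pH 7.5). Inoculum was set to 0.5 McFarland (2 × 10^8 cfu/mL) at 530 nm, then diluted 1:4000 to 50 000 cfu/mL. Tubes held eleven 2-fold dilutions (512–[…] µg/mL final) and were incubated 24 h at 37 °C. MIC90 was taken as the lowest concentration with no visible growth.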

Candida albicans = assay: Antifungal activity against Candida albicans after 24 hrs by broth macridilution method; type: functional, organism-based
Staphylococcus aureus = assay: Antibacterial activity against Staphylococcus aureus after 24 hrs by broth macridilution method; type: functional; summary of the method: as §1

Row | SMILES | Activity (Escherichia coli) | Activity (Candida albicans) | MIC (Staphylococcus aureus)
1 | COC(=O)C[C@]1(O)OO[C@@](C)(C/C(C)=C/C=C/Cc2ccccc2)C[C@H]1C | inactive | inactive | 
2 | CC(=O)CC(C)CCCCCC/C=C/c1ccccc1 (stereo unspecified) | inactive | inactive | 
3 | CC(=O)CC(C)CCCCCCCCc1ccccc1 (stereo unspecified) | inactive | inactive | 
4 | CC(CCCCCCCCc1ccccc1)C[C@@]1(C)C[C@@H](C)[C@@](C)(O)OO1 (stereo partly specified) | inactive | inactive | 64 µg/mL (≈ 170 µM)
5 | CC(CCCCCC/C=C/c1ccccc1)C[C@@]1(C)C[C@@H](C)[C@@](C)(O)OO1 (stereo partly specified) | inactive | inactive | 
